Compounds with a hit are over-represented: about 2% of the library has one in this group of screens.
CSN inh = inhibitors of CSN-mediated cullin deneddylation, primary screen, biochemical, fluorescence polarization, uHTS | COP9 signalosome complex subunit 5 (Homo sapiens), Q92905 | Purified CSN, SCF-Nedd8-OG deneddylation | inhibition, % at 12.5 µM | actives 0.38% (n = 360,000) | AID 651999, 2013;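 active = pattern-corrected inhibition above about 35%, with an unprinted fluorescence ratio check between 0.5 and 1.5, limit read from the data, passing the limit was not always enough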;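 also: 0% = enzyme with substrate and 100% = substrate without enzyme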
Target sequence (Q92905 whole entry, looked up, one chain of several): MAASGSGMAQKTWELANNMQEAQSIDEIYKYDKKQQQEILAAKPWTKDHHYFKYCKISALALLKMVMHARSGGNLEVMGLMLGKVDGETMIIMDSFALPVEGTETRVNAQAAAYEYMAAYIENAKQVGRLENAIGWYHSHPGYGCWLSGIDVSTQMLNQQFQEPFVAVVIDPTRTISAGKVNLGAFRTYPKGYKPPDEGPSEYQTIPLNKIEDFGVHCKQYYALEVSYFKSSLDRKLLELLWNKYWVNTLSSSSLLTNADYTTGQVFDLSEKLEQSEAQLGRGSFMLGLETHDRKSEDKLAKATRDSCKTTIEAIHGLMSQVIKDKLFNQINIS
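Assay system: purified human Csn5 enzyme expressed in HEK293T cells; measure: % inhibition; also added: SCFSkp2-Nedd8OG substrate at 10 nM final; technique: fluorescence polarization; times: reaction 90 min, room temperature; medium: Tris buffer pH 7.5, NaCl, DTT, Tween-20, trehalose, ovalbumin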
STEP inh = STEP phosphatase inhibitors, primary screen, biochemical, fluorescence intensity, uHTS. recombinant STEP, OMFP fluorogenic substrate. inhibition, % at 20 µM. actives 0.25% (n = 360,000). Tyrosine-protein phosphatase non-receptor type 5 (Homo sapiens), P54829;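 active = inhibition at 20 µM, scaled per plate between control wells, above about 37%, limit read from the data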;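 also: 0% = DMSO with enzyme and substrate and 100% = substrate only without enzyme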
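System: isolated STEP enzyme; schedule: 20 min enzyme reaction at room temperature, protected from light; medium: Bis-Tris buffer pH 6.0, 2.5 mM DTT, 0.005% Tween 20; signal: fluorescence, 480/540 nm; dosing: single compound dose of 20 µM, 1% DMSO final; also added: OMFP substrate, 25 µM final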
LMPTP inh = LMPTP phosphatase inhibitors, primary screen, biochemical, fluorescence intensity, uHTS; Low molecular weight phosphotyrosine protein phosphatase (Homo sapiens), P24666; recombinant LMPTP-A, OMFP fluorogenic substrate; inhibition, % at 20 µM; actives 0.22% (n = 360,000);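 active = compounds that cut the enzyme signal by at least half of the control window in the single-dose screen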;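 also: plate controls were DMSO wells with enzyme plus substrate for no effect and substrate without enzyme for full effect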
Target sequence (P24666 whole entry, looked up): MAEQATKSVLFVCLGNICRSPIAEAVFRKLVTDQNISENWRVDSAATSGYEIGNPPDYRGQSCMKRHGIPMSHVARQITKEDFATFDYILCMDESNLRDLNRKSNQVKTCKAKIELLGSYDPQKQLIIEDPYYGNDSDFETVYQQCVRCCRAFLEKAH
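Assay system: LMPTP-A enzyme. Input: 0.625 nM LMPTP-A final. Probe or stimulus: 400 µM OMFP. Compound dosing: single 20 µM dose. Schedule: 50 min dark incubation at room temperature. Detection: fluorescence intensity of OMFP turnover product. Read-out: percent inhibition versus substrate-only and uninhibited controls. Benchmarks: no-enzyme low control, uninhibited high control.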
Scp-1 inhibitor = Scp-1 phosphatase inhibitors, primary screen, biochemical, colorimetric, uHTS | AID 493091, 2011 | Recombinant Scp1, phosphopeptide, malachite green phosphate absorbance | actives 0.88% (n = 340,000) | inhibition, % at 20 µM;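 active = inhibition above about 50% at 20 µM, limit read from the data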;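 also: plate controls were DMSO wells with enzyme for no effect and wells lacking enzyme for full effect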
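System: truncated SCP-1 phosphatase (76-261aa); medium: Tris acetate buffer pH 5.5 with MgCl2 and Tween-20; incubation: 45 min room-temperature reaction, 5 min colour, 30 min stabiliser; compound: single 20 µM dose, 1% DMSO; reagent: Phosphorylated 17-residue peptide substrate; read-out: % inhibition at 20 µM; technique: colorimetric free-phosphate detection, absorbance 630 nm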
SUMO1-SIM PPI = modulators of SUMO1 protein-protein interactions, primary screen, biochemical, uHTS; SUMO1 binding to a labelled peptide, TR-FRET, 1 h; AID 602429, 2012; Small ubiquitin-related modifier 1 (Homo sapiens), P63165; inhibition, % at 20 µM; actives 0.33% (n = 360,000); in the data active = inhibition above about 37%
DNMT1 block = human DNMT1 methyltransferase inhibitors, primary screen, biochemical, molecular beacon, fluorescence, HinP1I cleavage, uHTS; DNA (cytosine-5)-methyltransferase 1 (Homo sapiens), P26358; actives 0.83% (n = 360,000); inhibition (reported as % activation of signal), % at 10 µM; in the data active = inhibition above about 50%
DNMT1 inh conf = DNMT1 methyltransferase inhibitor retest, confirmation, biochemical, molecular beacon, fluorescence, single concentration. shares compounds with DNMT1 block. DNMT1 molecular beacon HinP1I cleavage. inhibition, % at 10 µM. actives 8% (n = 2,300);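 active = average inhibition of at least 30% in the single-concentration confirmation test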
DNMT1 interf = beacon fluorescence artifact counter-screen | shares compounds with DNMT1 block | DNMT1 molecular beacon spectral interference counterscreen, fluorescence 485/520 | activation (fluorescence interference), % at 10 µM | actives 1% (n = 2,300) | AID 602387;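 active = activation of at least 30% at 10 µM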;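 also: DNMT1 catalytic domain with a HinP1I cleavage step and a FAM/dabcyl DNA beacon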
An asterisk follows results filed as active; . = no result given.

SMILES	CSN inh	STEP inh	LMPTP inh	Scp-1 inhibitor	SUMO1-SIM PPI	DNMT1 block	DNMT1 inh conf	DNMT1 interf
Cc1ccc(CNC(=O)[C@H]2C[C@@H]2[C@H](NP(=O)(c2ccccc2)c2ccccc2)c2ccccc2)o1	2	0	0	-3	-5	71*	2	0
NC(=O)c1nsc(C(=O)N(c2ccccc2)C(C(=O)NC2CCCC2)c2cccs2)c1N (stereo not drawn)	2	-3	10	2	-3	54*	6	0
Cc1nnn(-c2nonc2N)c1C(=O)N/N=C/c1cccc2ccccc12	8	5	2	-7	-3	60*	6	2
O=C(NCCO)c1ccc2nc(-c3ccco3)c(-c3ccco3)nc2c1	22	6	6	31	44*	58*	3	2
Cc1ccc(OCC(=O)c2c(N)n(C)c(=O)n(C)c2=O)c([N+](=O)[O-])n1	26	4	2	66*	12	82*	23	3
Cc1ccc([N+](=O)[O-])cc1-c1ccc(/C=C(\C#N)c2[nH]nc(N)c2C#N)o1	40	37	71*	36	58*	84*	6	-6
Fc1ccc(C2=NN(c3ccccc3)C(c3ccco3)C2)cc1 (stereo not drawn)	11	0	3	-10	-11	-7	.	.
O=C1Cc2cccc(=O)c(O)c2C(=O)O1	21	22	0	.	10	81*	10	2
Cc1cccc(NC(=O)/C(=C\c2ccc([N+](=O)[O-])o2)NC(=O)c2ccc(Cl)cc2)c1	13	7	9	45	-13	85*	-1	3
O=c1c(-c2c(O)cc(O)c3c(=O)cc(-c4ccc(O)cc4)oc23)c(-c2ccc(O)cc2)oc2cc(O)cc(O)c12	31	-3	15	53*	50*	93*	12	7
Cc1c(C(=O)NC2CCCC2)oc2ccccc12	5	1	0	-2	1	7	.	.
Cc1ccccc1C(=O)Nc1nnc(SC(C)C)s1	-3	-2	0	7	-2	1	.	.
Cc1ccccc1CCN(C(=O)c1csnn1)C(C(=O)NC1CCCC1)c1ccco1 (stereo not drawn)	-3	-2	-1	-5	6	-2	.	.
CCOc1ccc(-n2ccn(CC(=O)NCCc3ccccc3)c(=O)c2=O)cc1	1	-1	-1	-3	-15	9	.	.
CCCc1cc(=O)oc2c(C)c(OCC(=O)c3ccc(N4CCCC4)cc3)ccc12	14	2	6	40	1	57*	6	-2
c1cnc2ccc3ncccc3c2c1	-2	-7	3	2	0	4	.	.
CCN1C(=O)[C@H]2[C@@H](c3ccc(-c4cccc(Cl)c4)c(OC)c3)N[C@@](Cc3ccccc3)(C(=O)OC)[C@H]2C1=O	2	1	4	-6	-10	112*	0	6
NC(=O)NCCN1CCN(c2ncc(C(F)(F)F)cc2Cl)CC1	-2	-1	-1	-6	1	2	.	.
COc1ccc(N(CC(=O)NCc2ccccc2)S(=O)(=O)c2c(C)n[nH]c2C)cc1	1	-4	-1	4	-1	0	.	.

Source: PubChem
